Results from different studies.
Each line is one published result; the experiments were not run side by side.
Target: Angiopoietin-1 receptor (TEK, Homo sapiens, UniProt Q02763)

| Structure (SMILES) | effect on | mode | technique | tested at | endpoint | value |
| --- | --- | --- | --- | --- | --- | --- |
| C#Cc1cnc(Nc2ccnc(CO)c2)nc1Nc1ccccc1S(C)(=O)=NC#N (centres unmarked) | cell-free assay |  |  | 1 µM | remaining signal | 46% |
| CC#CC(=O)N1CCC[C@H]1c1nc(-c2ccc(C(=O)Nc3ccccn3)cc2)c2c(N)nccn12 | enzyme activity | inhibitor |  | 1 µM | inhibition | 0% |
| CCCCC(=O)Nc1ccc(-c2ccc3ncn(CCC)c(=O)c3c2)cn1 | binding |  | competition with immobilised ligand | 0.5 µM | remaining binding | 94% |
| COc1ccc2oc(-c3ccc4nc(N)oc4c3)c/c(=N\c3ccccc3NC(=O)CCN)c2c1 | cell-free assay |  |  | 1 µM | remaining signal | 87% |
| COc1ccc2[nH]c3c4[nH]c5ccc(OC)cc5c4c4c(c3c2c1)C(=O)NC4=O | binding |  | competition with immobilised ligand | 1 µM | remaining binding | 100% |
| C=CC(=O)N1CCC([C@@H]2CCNc3c(C(N)=O)c(-c4ccc(Oc5ccccc5)cc4)nn32)CC1 | cell-free assay |  |  | 1 µM | inhibition | 0% |
| C[C@H]1CC[C@H](n2c3cnccc3c3cnc(Nc4ccc5c(n4)CCN(C(=O)CO)C5)nc32)CC1 | cell-free assay |  | competition with immobilised ligand | 1 µM | remaining binding | 92% |
| N#Cc1ccc(NC(=O)Nc2ccccc2)cc1 | cell-free assay |  | competition with immobilised ligand | 25 µM | remaining binding | 98% |
